≈ marks a conversion by molar mass, not a printed value. Calls of active or inactive are those of the source. The calls are words filed in the database; no cut-off is given here.
Assays:
[1] = system: Staphylococcus aureus; test: Antimicrobial activity against methicillin-resistant Staphylococcus aureus USA300 NRS384 incubated for 16 hrs by CLSI based method; assay type: functional; details: USA300 NRS384, 16 h
[2] = target: Voltage-gated inwardly rectifying potassium channel KCNH2 (Homo sapiens, UniProt Q12809)
Voltage-gated inwardly rectifying potassium channel KCNH2, sequence (Q12809 whole entry): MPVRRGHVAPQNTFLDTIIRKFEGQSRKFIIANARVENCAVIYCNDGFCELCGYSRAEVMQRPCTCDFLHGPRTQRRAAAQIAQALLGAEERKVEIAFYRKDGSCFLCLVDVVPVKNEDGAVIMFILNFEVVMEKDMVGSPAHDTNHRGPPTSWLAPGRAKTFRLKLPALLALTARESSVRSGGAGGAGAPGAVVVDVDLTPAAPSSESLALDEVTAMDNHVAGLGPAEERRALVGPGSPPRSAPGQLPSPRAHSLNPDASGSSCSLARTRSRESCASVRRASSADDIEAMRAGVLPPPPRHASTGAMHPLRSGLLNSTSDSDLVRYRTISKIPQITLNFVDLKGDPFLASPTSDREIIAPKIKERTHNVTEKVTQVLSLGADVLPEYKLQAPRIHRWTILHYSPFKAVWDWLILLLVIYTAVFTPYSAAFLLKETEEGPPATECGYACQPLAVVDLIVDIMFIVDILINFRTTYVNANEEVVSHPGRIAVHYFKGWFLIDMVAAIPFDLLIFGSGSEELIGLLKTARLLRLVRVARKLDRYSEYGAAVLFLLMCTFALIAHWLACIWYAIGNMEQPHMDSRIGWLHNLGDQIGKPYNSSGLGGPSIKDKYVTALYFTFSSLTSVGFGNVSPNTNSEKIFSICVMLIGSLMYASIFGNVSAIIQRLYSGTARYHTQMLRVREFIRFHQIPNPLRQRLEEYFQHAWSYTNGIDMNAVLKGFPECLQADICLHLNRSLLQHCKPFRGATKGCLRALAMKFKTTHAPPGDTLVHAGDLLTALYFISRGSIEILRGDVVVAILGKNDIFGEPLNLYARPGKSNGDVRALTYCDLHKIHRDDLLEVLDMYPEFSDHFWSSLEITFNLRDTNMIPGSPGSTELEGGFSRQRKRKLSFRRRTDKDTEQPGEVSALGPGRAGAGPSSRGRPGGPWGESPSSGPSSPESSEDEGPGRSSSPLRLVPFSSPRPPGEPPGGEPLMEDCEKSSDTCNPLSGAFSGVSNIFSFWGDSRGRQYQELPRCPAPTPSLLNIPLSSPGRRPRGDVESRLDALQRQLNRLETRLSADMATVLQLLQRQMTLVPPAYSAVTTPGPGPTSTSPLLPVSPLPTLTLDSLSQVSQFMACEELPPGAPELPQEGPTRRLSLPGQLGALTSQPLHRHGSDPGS

[3] = target: DNA gyrase (Staphylococcus aureus, UniProt P0A0K8+P20831); test: Inhibition of Staphylococcus aureus DNA gyrase assessed as reduction in enzyme-catalyzed supercoiling of relaxed circular pBR322 DNA by agarose gel electrophoresis; assay type: protein-complex assay
DNA gyrase, sequence (P0A0K8 whole entry): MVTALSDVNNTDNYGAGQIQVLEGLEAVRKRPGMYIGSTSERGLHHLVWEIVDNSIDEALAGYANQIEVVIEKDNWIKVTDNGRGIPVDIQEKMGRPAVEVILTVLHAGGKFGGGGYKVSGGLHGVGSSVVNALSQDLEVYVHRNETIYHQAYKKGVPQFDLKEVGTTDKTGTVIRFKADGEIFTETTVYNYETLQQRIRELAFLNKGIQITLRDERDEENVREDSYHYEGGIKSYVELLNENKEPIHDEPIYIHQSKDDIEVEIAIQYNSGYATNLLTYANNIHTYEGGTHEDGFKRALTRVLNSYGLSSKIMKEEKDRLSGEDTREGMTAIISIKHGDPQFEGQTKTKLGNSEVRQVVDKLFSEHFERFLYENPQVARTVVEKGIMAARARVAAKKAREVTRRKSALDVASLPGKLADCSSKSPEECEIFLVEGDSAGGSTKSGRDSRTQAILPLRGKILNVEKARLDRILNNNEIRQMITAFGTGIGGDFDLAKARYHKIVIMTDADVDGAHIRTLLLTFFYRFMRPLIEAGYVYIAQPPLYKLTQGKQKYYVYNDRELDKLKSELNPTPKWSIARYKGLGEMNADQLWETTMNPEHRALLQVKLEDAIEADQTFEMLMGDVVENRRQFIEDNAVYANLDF
DNA gyrase, sequence (P20831 whole entry): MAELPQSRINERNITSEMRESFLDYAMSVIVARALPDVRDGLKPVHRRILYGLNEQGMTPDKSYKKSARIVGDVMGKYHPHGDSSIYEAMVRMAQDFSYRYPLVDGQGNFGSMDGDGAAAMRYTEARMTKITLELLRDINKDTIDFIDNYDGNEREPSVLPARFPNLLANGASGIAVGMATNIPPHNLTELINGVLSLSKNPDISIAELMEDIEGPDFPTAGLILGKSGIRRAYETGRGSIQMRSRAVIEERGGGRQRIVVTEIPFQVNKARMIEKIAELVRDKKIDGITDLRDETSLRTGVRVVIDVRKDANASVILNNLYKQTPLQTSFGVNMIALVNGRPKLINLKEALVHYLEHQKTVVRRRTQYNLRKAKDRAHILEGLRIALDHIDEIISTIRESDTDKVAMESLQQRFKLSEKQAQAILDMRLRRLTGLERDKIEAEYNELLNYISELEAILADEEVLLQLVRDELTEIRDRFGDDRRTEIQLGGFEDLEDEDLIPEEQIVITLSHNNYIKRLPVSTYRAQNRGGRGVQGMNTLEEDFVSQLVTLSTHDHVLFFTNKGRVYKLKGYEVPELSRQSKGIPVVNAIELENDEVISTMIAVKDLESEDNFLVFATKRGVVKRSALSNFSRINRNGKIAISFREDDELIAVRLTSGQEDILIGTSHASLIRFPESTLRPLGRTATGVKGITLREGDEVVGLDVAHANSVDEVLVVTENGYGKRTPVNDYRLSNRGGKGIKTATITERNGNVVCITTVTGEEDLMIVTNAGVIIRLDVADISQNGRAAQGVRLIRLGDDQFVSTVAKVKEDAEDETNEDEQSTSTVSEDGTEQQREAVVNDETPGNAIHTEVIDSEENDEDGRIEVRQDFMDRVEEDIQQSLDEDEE
Procedure, shortened: (§1)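 Recombinant S. aureus gyrase kit, 0.5 U enzyme, relaxed pBR322 (250 ng/μL) in 40 mM HEPES·KOH pH 7.6, 10 mM Mg acetate, 10 mM DTT, 2 mM ATP, 500 mM K glutamate, 0.5 mg/mL albumin; 37 °C, 30 min.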

[4] = system: Escherichia coli; test: Antimicrobial activity against tolC and imp(-) containing Escherichia coli incubated for 16 hrs by CLSI based method; assay type: functional
[5] = system: Escherichia coli; test: Antimicrobial activity against Escherichia coli 8314 incubated for 16 hrs by CLSI based method; assay type: functional; details: Escherichia coli, 8314, 16 h
[6] = system: Staphylococcus aureus; test: Antimicrobial activity against ciprofloxacin-resistant Staphylococcus aureus CRC61 incubated for 16 hrs by CLSI based method; assay type: functional; details: CRC61, 16 h
[7] = system: Acinetobacter baumannii; test: Antimicrobial activity against Acinetobacter baumannii 983709 incubated for 16 hrs by CLSI based method; assay type: functional; details: Acinetobacter baumannii, 983709, 16 h
[8] = system: Staphylococcus aureus; test: Antimicrobial activity against vancomycin intermediate-resistant Staphylococcus aureus Mu50 incubated for 16 hrs by CLSI based method; assay type: functional; details: Mu50, 16 h
[9] = target: DNA gyrase (Staphylococcus aureus) (UniProt P0A0K8+P20831); test: Inhibition of Staphylococcus aureus DNA gyrase assessed as reduction in enzyme-catalyzed supercoiling of relaxed circular pBR322 DNA at 100 uM by agarose gel electrophoresis; assay type: protein-complex assay; procedure, shortened: as §1
DNA gyrase (Staphylococcus aureus), sequence (P0A0K8 2-644 limits assumed): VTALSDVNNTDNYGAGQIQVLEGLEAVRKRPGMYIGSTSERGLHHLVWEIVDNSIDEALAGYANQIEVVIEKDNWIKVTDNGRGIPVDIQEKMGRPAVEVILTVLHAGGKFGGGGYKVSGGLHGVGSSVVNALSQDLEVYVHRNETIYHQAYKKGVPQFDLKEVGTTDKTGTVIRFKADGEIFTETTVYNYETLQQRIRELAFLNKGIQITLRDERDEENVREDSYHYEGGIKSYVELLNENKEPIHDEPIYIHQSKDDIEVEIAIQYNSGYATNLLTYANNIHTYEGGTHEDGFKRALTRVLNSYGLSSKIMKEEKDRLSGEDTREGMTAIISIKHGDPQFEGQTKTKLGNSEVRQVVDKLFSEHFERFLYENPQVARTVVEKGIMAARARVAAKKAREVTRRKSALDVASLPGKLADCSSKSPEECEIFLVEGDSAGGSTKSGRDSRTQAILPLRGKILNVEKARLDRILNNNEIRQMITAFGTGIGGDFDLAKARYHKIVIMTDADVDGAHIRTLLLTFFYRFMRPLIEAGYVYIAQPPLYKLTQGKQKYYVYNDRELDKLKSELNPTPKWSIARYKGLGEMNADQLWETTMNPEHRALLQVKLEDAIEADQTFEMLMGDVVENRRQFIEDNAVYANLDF
DNA gyrase (Staphylococcus aureus), sequence (P20831 whole entry partner): as the sequence (P20831 whole entry) above

[10] = system: Staphylococcus aureus; test: Antimicrobial activity against vancomycin-resistant Staphylococcus aureus VRSA1 incubated for 16 hrs by CLSI based method; assay type: functional; details: VRSA1, 16 h
[11] = system: Klebsiella pneumoniae; test: Antimicrobial activity against Klebsiella pneumoniae CKP4 incubated for 16 hrs by CLSI based method; assay type: functional; details: CKP4, 16 h
[12] = system: Staphylococcus aureus; test: Antimicrobial activity against methicillin-resistant Staphylococcus aureus USA300-0114 incubated for 16 hrs by CLSI based method; assay type: functional; details: USA300-0114, 16 h
[13] = system: Enterococcus faecium; test: Antimicrobial activity against Enterococcus faecium 824-05 incubated for 16 hrs by CLSI based method; assay type: functional; details: 824-05, 16 h
[14] = Inhibition of Staphylococcus aureus topoisomerase 4 assessed as reduction in decatenation of kDNA at 100 to 500 uM by gel electrophoresis method
Procedure, shortened: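 Compounds were in DMSO, with water or DMSO as vehicle controls. Reactions were stopped with STEB plus chloroform:isoamyl alcohol and run on 1% agarose TAE gels stained with ethidium bromide. IC50 was taken from densitometry against reactions with and without enzyme.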

[15] = target: T1, Ribonuclease J 2 (Staphylococcus aureus (strain COL)) (UniProt Q5HGF6); test: Inhibition of Staphylococcus aureus RNAse J2
T1 sequence (whole entry): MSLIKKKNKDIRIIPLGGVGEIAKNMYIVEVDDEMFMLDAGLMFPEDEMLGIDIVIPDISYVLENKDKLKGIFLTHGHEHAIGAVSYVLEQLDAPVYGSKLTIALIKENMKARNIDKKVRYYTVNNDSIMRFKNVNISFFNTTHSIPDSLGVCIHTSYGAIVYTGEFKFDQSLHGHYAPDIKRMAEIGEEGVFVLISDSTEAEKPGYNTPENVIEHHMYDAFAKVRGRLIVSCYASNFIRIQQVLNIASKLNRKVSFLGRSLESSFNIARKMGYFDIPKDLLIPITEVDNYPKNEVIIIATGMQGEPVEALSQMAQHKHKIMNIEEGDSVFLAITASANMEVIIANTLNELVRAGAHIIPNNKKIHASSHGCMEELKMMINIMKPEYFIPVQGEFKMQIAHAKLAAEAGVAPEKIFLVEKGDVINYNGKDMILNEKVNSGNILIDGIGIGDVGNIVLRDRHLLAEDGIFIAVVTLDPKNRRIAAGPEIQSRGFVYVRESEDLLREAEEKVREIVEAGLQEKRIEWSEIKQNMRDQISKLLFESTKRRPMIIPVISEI

[16] = target: T2, Ribonuclease P protein component (Staphylococcus aureus (strain COL)) (UniProt Q5HCI2); test: Inhibition of Staphylococcus aureus RnpA
T2 sequence (whole entry): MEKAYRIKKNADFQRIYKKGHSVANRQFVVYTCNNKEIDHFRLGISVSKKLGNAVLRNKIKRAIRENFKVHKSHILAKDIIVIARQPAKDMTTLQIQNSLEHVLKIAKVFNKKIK

[17] = system: Mycobacterium tuberculosis; test: Antimicrobial activity against Mycobacterium tuberculosis mc2 6020 incubated for 16 hrs by alamar blue assay; assay type: functional; details: mc2 6020, 16 h
[18] = system: Staphylococcus aureus; test: Antimicrobial activity against Staphylococcus aureus U1 incubated for 16 hrs by CLSI based method; assay type: functional; details: U1, 16 h
[19] = system: Staphylococcus aureus; test: Antimicrobial activity against Staphylococcus aureus UAMS1 incubated for 16 hrs by CLSI based method; assay type: functional; details: UAMS1, 16 h

## OC(c1ccccc1)(c1ccccc1)C1CCN(Cc2ccc(-c3ccccc3)cc2)CC1
[1]
  MIC: 4 µg/mL (≈ 9.23 µM)
[2]
  IC50: 0.21 µM
[3]
  IC50: 125 µM
[4]
  MIC: 2 µg/mL (≈ 4.61 µM)
[5]
  MIC: > 256 µg/mL
[6]
  MIC: 4 µg/mL (≈ 9.23 µM)
[7]
  MIC: > 256 µg/mL
[8]
  MIC: 8 µg/mL (≈ 18.5 µM)
[9]
  inhibition: Active
[10]
  MIC: 8 µg/mL (≈ 18.5 µM)
[11]
  MIC: > 256 µg/mL
[12]
  MIC: 8 µg/mL (≈ 18.5 µM)
[13]
  MIC: 8 µg/mL (≈ 18.5 µM)
[14]
  IC50: 160 µM

## CC(C)(C)c1ccc(C(O)CCCN2CCC(C(O)(c3ccccc3)c3ccccc3)CC2)cc1 (centres undefined) [TERFENADINE]
[15]
  inhibition: inactive
[16]
  inhibition: inactive
[14]
  IC50: 206 µM

## OC(c1ccccc1)(c1ccccc1)C1CCN(CCCOc2ccc(-c3ccccc3)cc2)CC1
[1]
  MIC: 2 µg/mL (≈ 4.19 µM)
[17]
  MIC: 1 µg/mL (≈ 2.09 µM)
[18]
  MIC: 1 µg/mL (≈ 2.09 µM)
[2]
  IC50: 0.14 µM
[3]
  IC50: 50 µM
[4]
  MIC: 4 µg/mL (≈ 8.37 µM)
[5]
  MIC: > 128 µg/mL
[7]
  MIC: > 128 µg/mL
[19]
  MIC: 1 µg/mL (≈ 2.09 µM)
[9]
  inhibition: Active
[10]
  MIC: 2 µg/mL (≈ 4.19 µM)
[11]
  MIC: > 128 µg/mL
[14]
  IC50: 160 µM

## O=C(O)c1cn(C2CC2)c2cc(N3CCNCC3)c(F)cc2c1=O
[9]
  inhibition: Active

## CC(C)(C)c1cccc(CCN2CCC(C(O)(c3ccccc3)c3ccccc3)CC2)c1
[3]
  IC50: 93 µM
[19]
  MIC: 16 µg/mL (≈ 37.4 µM)
[14]
  IC50: > 333 µM

Source: ChEMBL document CHEMBL3351553 (J Med Chem, 2014)
